“And” between values parts separate entries of the source, which are not always exact repeats. Identical values can stand only once.
What was measured:
Rattus norvegicus [1] = assay: The saluretic (Na+) effect of compound was measured in rats after oral administration at 9 mg/kg dose; Na+ mequiv*100/cage; format: functional
Rattus norvegicus [2] = assay: Mean arterial pressure was measured in hypertensive rat at dose of 20 mg/kg, po; format: functional, Artery
In short: (§1)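 Spontaneously hypertensive rats received the compound orally. The read-out was the maximum fall in mean arterial pressure (mmHg ± SE) and the duration of effect in hours. The number of rats varied by treatment, and the protocol follows an earlier report.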

Canis familiaris [3] = assay: The saluretic(Na+) effect of compound was measured in dogs after iv administration at 2 mg/kg dose; Na+ mequiv/min=279; format: functional, Canis lupus familiaris
Canis familiaris [4] = assay: The saluretic(Cl-) effect of compound was measured in dogs after iv administration; Cl-mequiv/min=303
Canis familiaris [5] = assay: The saluretic(K+) effect of compound was measured in dogs after iv administration at 2 mg/kg dose; K+mequiv/min=20; format: functional, Canis lupus familiaris
Rattus norvegicus [6] = assay: The saluretic (Na+) effect of compound was measured in rats after oral administration at 81 mg/kg dose; Na+ mequiv*100/cage; format: functional
Rattus norvegicus [7] = assay: The saluretic(K+) effect of compound was measured in rats after oral administration at 27 mg/kg dose; K+mequiv*100/cage=14; format: functional
Rattus norvegicus [8] = assay: The saluretic(Cl-) effect of compound was measured in rats after oral administration at 9 mg/kg dose; Cl-mequiv*100/cage=14; format: functional
Rattus norvegicus [9] = assay: The saluretic(K+) effect of compound was measured in rats after oral administration at 81 mg/kg dose; K+mequiv*100/cage=14; format: functional
Rattus norvegicus [10] = assay: The saluretic(K+) effect of compound was measured in rats after oral administration at 9 mg/kg dose; K+mequiv*100/cage=14; format: functional
Rattus norvegicus [11] = assay: The saluretic (Na+) effect of compound was measured in rats after oral administration at 27 mg/kg dose; Na+ mequiv*100/cage; format: functional
Rattus norvegicus [12] = assay: The saluretic(Cl-) effect of compound was measured in rats after oral administration at 27 mg/kg dose; Cl-mequiv*100/cage=14; format: functional
Canis familiaris [13] = assay: The saluretic(K+) effect of compound was measured in dogs after iv administration at 3 mg/kg dose; K+mequiv/min=20; format: functional, Canis lupus familiaris
Rattus norvegicus [14] = assay: Saluretic(Na+) effect of compound was measured in rats after oral administration at 3 mg/kg dose; Na+ mequiv x 100/cage; format: functional
Rattus norvegicus [15] = assay: The saluretic(K+) effect of compound was measured in rats after oral administration at 3 mg/kg dose; K+ mequiv x 100/cage=14; format: functional
Canis familiaris [16] = assay: The saluretic(Cl-) effect of compound was measured in dogs after iv administration at 3 mg/kg dose; Cl-mequiv/min=303; format: functional, Canis lupus familiaris
Rattus norvegicus [17] = assay: Mean arterial pressure was measured in hypertensive rat at dose of 20 mg/kg, ip; conditions: route intraperitoneal
Rattus norvegicus [18] = assay: The saluretic(Cl-) effect of compound was measured in rats after oral administration at 3 mg/kg dose; Cl- mequiv x 100/cage =14; format: functional
Rattus norvegicus [19] = assay: The saluretic(Cl-) effect of compound was measured in rats after oral administration at 81 mg/kg dose; Cl-mequiv*100/cage=14; format: functional
Canis familiaris [20] = assay: The saluretic(Na+) effect of compound was measured in dogs after iv administration at 3 mg/kg dose; Na+ mequiv/min=279; format: functional, Canis lupus familiaris
Canis familiaris [21] = assay: The saluretic(K+) effect of compound was measured in dogs after iv administration at 5 mg/kg dose; K+mequiv/min=20
Canis familiaris [22] = assay: The saluretic(Cl-) effect of compound was measured in dogs after iv administration at 5 mg/kg dose; Cl-mequiv/min=303
Rattus norvegicus [23] = organism: Rattus norvegicus; assay: Duration of effect was measured in hypertensive rat.; format: functional; in short: as §1
Rattus norvegicus [24] = assay: Saluretic(Na+) effect of compound was measured in rats after oral administration at 3 mg/kg dose; Na+ mequiv*100/cage; format: functional
Rattus norvegicus [25] = assay: The saluretic(Na+) effect of compound was measured in rats after oral administration at 27 mg/kg dose; Na+ mequiv*100/cage; format: functional
Rattus norvegicus [26] = assay: The saluretic(K+) effect of compound was measured in rats after oral administration at 81 mg/kg dose.; format: functional
Rattus norvegicus [27] = assay: The saluretic(K+) effect of compound was measured in rats after oral administration at 3 mg/kg dose; format: functional
Rattus norvegicus [28] = assay: The saluretic(Cl-) effect of compound was measured in rats after oral administration at 3 mg/kg dose; format: functional
Rattus norvegicus [29] = assay: The saluretic(Cl-) effect of compound was measured in rats after oral administration at 81 mg/kg dose.; format: functional
Canis familiaris [30] = assay: The saluretic(Na+) effect of compound was measured in dogs after iv administration at 5 mg/kg dose; Na+ mequiv/min=279
Rattus norvegicus [31] = assay: The saluretic (Na+)effect of compound was measured in rats after oral administration at 81 mg/kg dose; format: functional
Rattus norvegicus [32] = assay: The saluretic(K+) effect of compound was measured in rats after oral administration at 3 mg/kg dose; K+mequiv*100/cage=14; format: functional
Rattus norvegicus [33] = assay: The saluretic(Cl-) effect of compound was measured in rats after oral administration at 3 mg/kg dose; Cl-mequiv*100/cage=14; format: functional
Rattus norvegicus [34] = organism: Rattus norvegicus; assay: Duration of effect was measured in hypertensive rat; format: functional; in short: as §1

| SMILES | Diuretic effects (Rattus norvegicus [1]) | Diuretic effects (Rattus norvegicus [6]) | Diuretic effects (Rattus norvegicus [7]) | Diuretic effects (Rattus norvegicus [8]) | Diuretic effects (Rattus norvegicus [9]) | Diuretic effects (Rattus norvegicus [10]) | Diuretic effects (Rattus norvegicus [11]) | Diuretic effects (Rattus norvegicus [12]; 27 mg/kg) | Diuretic effects (Canis familiaris [13]) | Diuretic effects (Canis familiaris [16]) | Diuretic effects (Rattus norvegicus [19]) | Diuretic effects (Canis familiaris [20]) | Diuretic effects (Rattus norvegicus [12]) | Max fall (Rattus norvegicus [2]; dose 20 mg/kg) [mmHg] | Diuretic effects (Rattus norvegicus [24]) | Diuretic effects (Rattus norvegicus [32]) | Diuretic effects (Rattus norvegicus [33]) | also measured |
| --- | --- | --- | --- | --- | --- | --- | --- | --- | --- | --- | --- | --- | --- | --- | --- | --- | --- | --- |
| NS(=O)(=O)c1cc(C(=O)O)c(NCc2ccco2)cc1Cl [FUROSEMIDE] | 7 | 244 | 55 | 22 | 77 | 14 | 125 | 213 and 370 | – | – | – | – | – | – | – | – | – | Max fall (Rattus norvegicus [2]; dose 30 mg/kg, in the assay text read “30 mg/kg” for “20 mg/kg”): 12 mmHg; Diuretic effects (Canis familiaris [3]): 960; Diuretic effects (Canis familiaris [4]): 1081; Diuretic effects (Canis familiaris [5]): 141 |
| CC(C)(C)c1cc(CN)c(O)cn1 | 8 | 63 | 15 | 11 | 23 | 7 | 22 | – | 20 | 303 | 98 | 279 | 37 | – | – | – | – | Diuretic effects (Rattus norvegicus [14]): 14; Diuretic effects (Rattus norvegicus [15]): 14; Max fall (Rattus norvegicus [17]): 12 mmHg; Diuretic effects (Rattus norvegicus [18]): 14 |
| CC(C)(C)c1cc(CN)c(O)c(I)n1 | – | – | – | – | – | – | 276 | 351 and 444 | – | – | – | – | – | 13 | 178 | – | – | Diuretic effects (Canis familiaris [21]): 48; Diuretic effects (Canis familiaris [22]): 729; Duration (Rattus norvegicus [23]): >24 h; Diuretic effects (Rattus norvegicus [25]): 276; Diuretic effects (Rattus norvegicus [26]): 108; Diuretic effects (Rattus norvegicus [27]): 51; Diuretic effects (Rattus norvegicus [28]): 279; Diuretic effects (Rattus norvegicus [7]; 27 mg/kg): 63 and 83; Diuretic effects (Rattus norvegicus [29]): 528; Diuretic effects (Canis familiaris [30]): 611; Diuretic effects (Rattus norvegicus [31]): 330 |
| CC(C)(C)c1cc(I)c(O)c(CN)c1 | 270 | 351 | 88 | 364 | 99 | 77 | 319 | – | 66 | 822 | 489 | 716 | 435 | – | 146 | 51 | 211 | Max fall (Rattus norvegicus [2]; dose 0.312 mg/kg, in the assay text read “0.312 mg/kg” for “20 mg/kg”): 26 mmHg |
| NS(=O)(=O)c1cc2c(cc1Cl)NCNS2(=O)=O [HYDROCHLOROTHIAZIDE] | – | – | 34 | – | 37 | – | – | – | 33 | 156 | 143 | 166 | 156 | 25 | – | 34 | 154 | Duration (Rattus norvegicus [34]): <8 h and 12 h |

Reference: ChEMBL document CHEMBL1121906, “2-(Aminomethyl)phenols, a new class of saluretic agents. 2. Synthesis and pharmacological properties of the 5-aza isostere of 2-(aminomethyl)-4-(1,1-dimethylethyl)-6-iodophenol” (1981)
